According to ChEMBL document CHEMBL4177709, “Design, synthesis and evaluation against Mycobacterium tuberculosis of azole piperazine derivatives as dicyclotyrosine (cYY) mimics” (Bioorg Med Chem, 2018):
≈ marks a conversion by molar mass, not a printed value. Calls of active or inactive are those of the source. No cut-off for these calls is given here.

Key:
[1] = tested on: Mycobacterium tuberculosis; test: Binding affinity to Mycobacterium tuberculosis CYP121A1 assessed as red shift in heme soret peak up to 250 uM by UV-visible spectrophotometric titration method
In short: (§1)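 Purified CYP121A1 (3-4 μM) titrated at 28 °C in 100 mM KPi, 200 mM KCl, 0.004% Triton X-100, pH 7.85, with small aliquots of ligand from DMSO stocks. UV-visible spectra recorded 250-800 nm. Difference spectra give peak-minus-trough absorbance change, plotted against [ligand]. Kd obtained by hyperbolic or Hill fit, averaged over triplicate titrations.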

[2] = tested on: Mycobacterium tuberculosis; test: Antibacterial activity against Mycobacterium tuberculosis H37Rv after 7 days by resazurin microtiter assay; format: functional; details: 168 h
In short: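 M. tuberculosis H37Rv grown at 37 °C in 7H9 with 10% OADC to mid-log (OD600 0.4-0.6), adjusted to McFarland no.1 and diluted 1:20. Compounds from DMSO stocks serially diluted in 7H9/OADC to final 0.39-100 µg/mL; rifampicin 0.004-1 µg/mL as control. After 7 days at 37 °C, 0.01% resazurin added; fluorescence (530/590 nm) read 24 h later.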

[3] = Binding affinity to Mycobacterium tuberculosis CYP121A1 by UV-visible spectrophotometric titration method; in short: as §1
[4] = tested on: Mycobacterium tuberculosis; test: Binding affinity to Mycobacterium tuberculosis CYP121A1 assessed as red shift in heme soret peak up to 500 uM by UV-visible spectrophotometric titration method; in short: as §1
[5] = tested on: Mycobacterium tuberculosis; test: Binding affinity to Mycobacterium tuberculosis CYP121A1 assessed as red shift in heme soret peak up to 300 uM by UV-visible spectrophotometric titration method; in short: as §1
[6] = tested on: Mycobacterium tuberculosis; test: Binding affinity to Mycobacterium tuberculosis CYP121A1 assessed as blue shift in heme soret peak up to 1750 uM by UV-visible spectrophotometric titration method; in short: as §1

O=C1CN(CCCn2ccnc2)CCN1Cc1ccc(Cl)cc1
Activity [1]: Active
MIC90 [2]: > 100 µg/mL
Kd [3]: 81.3 µM

c1ccc(CN2CCN(Cc3ccccc3)C(Cn3cncn3)C2)cc1 (stereo not given)
MIC90 [2]: > 100 µg/mL
Kd [3]: 1830 µM

c1ccc(CN2CCN(Cc3ccccc3)C(Cn3ccnc3)C2)cc1 (stereo not given)
MIC90 [2]: 50 µg/mL (≈ 144 µM)

O=C1CN(CCCn2ccnc2)CCN1Cc1ccc(Cl)cc1Cl
MIC90 [2]: 100 µg/mL (≈ 272 µM)
Kd [3]: 967 µM

O=C(Cn1cncn1)N1CCN(Cc2ccc(F)cc2)CC1
MIC90 [2]: > 100 µg/mL
Kd [3]: 960 µM

COc1ccc(CN2CCN(CCCn3ccnc3)CC2=O)cc1
Activity [4]: Active
MIC90 [2]: > 100 µg/mL
Kd [3]: 309 µM

O=C1CN(CCCn2ccnc2)CCN1Cc1ccc(F)cc1
Activity [5]: Active
MIC90 [2]: > 100 µg/mL
Kd [3]: 226 µM

COc1ccc(CN2CCN(Cc3ccc(OC)cc3)C(Cn3cncn3)C2)cc1 (stereo not given)
MIC90 [2]: 100 µg/mL (≈ 245 µM)
Kd [3]: 1300 µM

O=C(Cn1cncn1)N1CCN(Cc2ccc(Cl)cc2Cl)CC1
MIC90 [2]: > 100 µg/mL
Kd [3]: 417 µM
Activity [6]: Active

O=C(Cn1ccnc1)N1CCN(Cc2ccc(F)cc2)CC1
MIC90 [2]: > 100 µg/mL
Kd [3]: 1140 µM

COc1cc(CN2CCN(Cc3cc(OC)cc(OC)c3)C(Cn3ccnc3)C2)cc(OC)c1 (stereo not given)
MIC90 [2]: 12.5 µg/mL (≈ 26.8 µM)
Kd [3]: 1440 µM
